Data as given in ChEMBL document CHEMBL4049388, “Facile and efficient access to Androsten-17-(1',3',4')-pyrazoles and Androst-17β-(1',3',4')-pyrazoles via Vilsmeier reagents, and their antiproliferative activity evaluation in vitro” (Eur J Med Chem, 2017).
Calls of active or inactive are those of the source. The rule behind the calls is not given here.

What was measured:
HeLa [1] = assay: Induction of apoptosis in human HeLa cells assessed as gated cells at viable stage at 7.5 uM after 24 hrs by Annexin-V-FITC/propidium iodide staining based flow cytometry (reference value: 99.88%); format: functional
Outline: (§1)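 Hela cells seeded at 10^6 per well and stabilized 24 h at 37 °C, 5% CO2. Then treated 24 h at 2.5, 5.0 or 7.5 μM, DMSO negative control. Cells washed in cold PBS, resuspended at 1×10^6 cells/mL in cold binding buffer, stained with annexin V-FITC then PI for 15 min in dark, analysed by flow cytometry.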

HeLa [2] = assay: Induction of apoptosis in human HeLa cells assessed as apoptotic body formation at 7.5 uM after 48 hrs by Hoechst 33342 staining based fluorescence microscopic method; format: functional, cell-based
Outline: (§2)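 Hela cells seeded at 10^6 per well on cover slips and incubated 16 h. Then exposed 48 h at 2.5, 5.0 or 7.5 μM, DMSO negative control. Cells fixed in 4% paraformaldehyde for 15 min, washed in PBS, stained with Hoechst 33342 for 10 min. Nuclear morphology viewed by fluorescence microscopy, ex 350 nm / em 460 nm.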

A549 [3] = assay: Cytotoxicity against human A549 cells assessed as growth inhibition at 10 uM after 72 hrs by SRB assay relative to control; format: functional; details: A549, 72 h, read-out: GI
Outline: (§3)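 SRB single-dose screen at 10 μM on 293T, A549, Hela and MCF-7 cells. Results reported as percent inhibitory ratio (mean ± SD).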

HeLa [4] = assay: Cytotoxicity against human HeLa cells assessed as growth inhibition at 10 uM after 72 hrs by SRB assay relative to control; format: functional; details: read-out: GI; outline: as §3
HeLa [5] = assay: Induction of apoptosis in human HeLa cells after 24 hrs by Annexin-V-FITC/propidium iodide staining based flow cytometry; format: functional, cell-based; outline: as §1
HeLa [6] = assay: Induction of apoptosis in human HeLa cells assessed as total cells at viable stage at 7.5 uM after 24 hrs by Annexin-V-FITC/propidium iodide staining based flow cytometry (reference value: 96.16%); format: functional; outline: as §1
HeLa [7] = assay: Cell cycle arrest in human HeLa cells assessed as accumulation at G2 phase at 7.5 uM after 24 hrs by propidium iodide staining based flow cytometry (reference value: 24.36%); format: functional
HeLa [8] = assay: Induction of apoptosis in human HeLa cells assessed as nuclear condensation at 7.5 uM after 48 hrs by Hoechst 33342 staining based fluorescence microscopic method; format: functional, cell-based; outline: as §2
HeLa [9] = assay: Induction of apoptosis in human HeLa cells assessed as gated cells at late apoptotic stage at 5 uM after 24 hrs by Annexin-V-FITC/propidium iodide staining based flow cytometry (reference value: 0.03%); format: functional; outline: as §1
HeLa [10] = assay: Cell cycle arrest in human HeLa cells assessed as accumulation at G1 phase at 5 uM after 24 hrs by propidium iodide staining based flow cytometry (reference value: 56.72%); format: functional
HeLa [11] = assay: Cytotoxicity against human HeLa cells after 72 hrs by SRB assay; format: functional, cell-based
Outline: (§4)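 SRB assay on 293T, A549, Hela and MCF-7 cells, with cisplatin as reference control. IC50 calculated for each compound from triplicate assays.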

HeLa [12] = assay: Induction of apoptosis in human HeLa cells assessed as gated cells at viable stage at 5 uM after 24 hrs by Annexin-V-FITC/propidium iodide staining based flow cytometry (reference value: 99.88%); format: functional; outline: as §1
HeLa [13] = assay: Induction of apoptosis in human HeLa cells assessed as irregular nucleus at 7.5 uM after 48 hrs by Hoechst 33342 staining based fluorescence microscopic method; format: functional, cell-based; outline: as §2
HeLa [14] = assay: Induction of apoptosis in human HeLa cells assessed as gated cells at necrotic stage at 7.5 uM after 24 hrs by Annexin-V-FITC/propidium iodide staining based flow cytometry (reference value: 0.05%); format: functional; outline: as §1
HeLa [15] = assay: Cell cycle arrest in human HeLa cells assessed as accumulation at G1 phase at 7.5 uM after 24 hrs by propidium iodide staining based flow cytometry (reference value: 56.72%); format: functional
HeLa [16] = assay: Induction of apoptosis in human HeLa cells assessed as total cells at necrotic stage at 2.5 uM after 24 hrs by Annexin-V-FITC/propidium iodide staining based flow cytometry (reference value: 0.05%); format: functional; outline: as §1
HeLa [17] = assay: Induction of apoptosis in human HeLa cells assessed as gated cells at viable stage at 2.5 uM after 24 hrs by Annexin-V-FITC/propidium iodide staining based flow cytometry (reference value: 99.88%); format: functional; outline: as §1
A549 [18] = assay: Cytotoxicity against human A549 cells after 72 hrs by SRB assay; format: functional, cell-based; details: A549, 72 h; outline: as §4
HeLa [19] = assay: Cell cycle arrest in human HeLa cells assessed as accumulation at S phase after 24 hrs by propidium iodide staining based flow cytometry; format: functional
HeLa [20] = assay: Cell cycle arrest in human HeLa cells assessed as accumulation at S phase at 7.5 uM after 24 hrs by propidium iodide staining based flow cytometry (reference value: 18.92%); format: functional
HeLa [21] = assay: Induction of apoptosis in human HeLa cells assessed as total cells at late apoptotic stage at 2.5 uM after 24 hrs by Annexin-V-FITC/propidium iodide staining based flow cytometry (reference value: 0.03%); format: functional; outline: as §1
HeLa [22] = assay: Induction of apoptosis in human HeLa cells assessed as total cells at early apoptotic stage at 2.5 uM after 24 hrs by Annexin-V-FITC/propidium iodide staining based flow cytometry (reference value: 0.04%); format: functional; outline: as §1
HeLa [23] = assay: Induction of apoptosis in human HeLa cells assessed as total cells at viable stage at 5 uM after 24 hrs by Annexin-V-FITC/propidium iodide staining based flow cytometry (reference value: 96.16%); format: functional; outline: as §1
HeLa [24] = assay: Induction of apoptosis in human HeLa cells assessed as total cells at early apoptotic stage at 7.5 uM after 24 hrs by Annexin-V-FITC/propidium iodide staining based flow cytometry (reference value: 0.04%); format: functional; outline: as §1
HeLa [25] = assay: Cell cycle arrest in human HeLa cells assessed as accumulation at S phase at 2.5 uM after 24 hrs by propidium iodide staining based flow cytometry (reference value: 18.92%); format: functional
HeLa [26] = assay: Cell cycle arrest in human HeLa cells assessed as accumulation at G2 phase at 5 uM after 24 hrs by propidium iodide staining based flow cytometry (reference value: 24.36%); format: functional
HeLa [27] = assay: Induction of apoptosis in human HeLa cells assessed as total cells at early apoptotic stage at 5 uM after 24 hrs by Annexin-V-FITC/propidium iodide staining based flow cytometry (reference value: 0.04%); format: functional; outline: as §1
HeLa [28] = assay: Induction of apoptosis in human HeLa cells assessed as total cells at late apoptotic stage at 5 uM after 24 hrs by Annexin-V-FITC/propidium iodide staining based flow cytometry (reference value: 0.03%); format: functional; outline: as §1
HeLa [29] = assay: Induction of apoptosis in human HeLa cells assessed as gated cells at early apoptotic stage at 7.5 uM after 24 hrs by Annexin-V-FITC/propidium iodide staining based flow cytometry (reference value: 0.04%); format: functional; outline: as §1
HeLa [30] = assay: Cell cycle arrest in human HeLa cells assessed as accumulation at G2 phase at 2.5 uM after 24 hrs by propidium iodide staining based flow cytometry (reference value: 24.36%); format: functional
MCF7 = assay: Cytotoxicity against human MCF7 cells after 72 hrs by SRB assay; format: functional, cell-based; details: MCF7, 72 h; outline: as §4
[31] = Cytotoxicity against human 293T cells assessed as growth inhibition at 10 uM after 72 hrs by SRB assay relative to control; format: cell-based; details: HEK-293T cells, read-out: GI; outline: as §3

CCNCc1cn(-c2ccccc2)nc1C1=CC[C@H]2[C@@H]3CC=C4C[C@@H](O)CC[C@]4(C)[C@H]3CC[C@]12C
Activity (HeLa [1]): 87.49%
Activity (HeLa [2]): Active
inhibition of growth at 10 µM (A549 [3]): 91.3%
inhibition of growth at 10 µM (HeLa [4]): 92.8%
Activity (HeLa [5]): Dose-dependent effect
Activity (HeLa [6]): 78.35%
Activity (HeLa [7]): 25.31%
Activity (HeLa [8]): Active
Activity (HeLa [9]): 0.36%
Activity (HeLa [10]): 53.13%
IC50 (HeLa [11]): 530 nM
Activity (HeLa [12]): 93.44%
Activity (HeLa [13]): Active
Activity (HeLa [14]): 3.12%
Activity (HeLa [15]): 49.92%
Activity (HeLa [16]): 1.28%
Activity (HeLa [17]): 97.93%
IC50 (A549 [18]): 7390 nM
Activity (HeLa [19]): Dose-dependent effect
Activity (HeLa [20]): 24.77%
Activity (HeLa [21]): 0.16%
Activity (HeLa [22]): 0.58%
Activity (HeLa [23]): 80.32%
Activity (HeLa [24]): 7.5%
Activity (HeLa [25]): 19.8%
Activity (HeLa [26]): 22.53%
Activity (HeLa [27]): 2.08%
Activity (HeLa [28]): 0.31%
Activity (HeLa [29]): 8.37%
Activity (HeLa [30]): 25.6%
IC50 (MCF7): 2530 nM
inhibition at 72 h, 10 µM [31]: 94.2%
